{"source": "paper PMC6988732", "about": "(The Biochemical journal, 2013)", "key": {"PKCδC1B L255D": {"tested_on": "PKCδC1B L255D", "details": "in the presence or absence of PS; cited from earlier work"}, "PKCδC1B L250R": {"tested_on": "PKCδC1B L250R", "details": "cited from earlier work"}, "PKCθC1B Y239A": {"target": "T1, PKCθC1B Y239A (Mus musculus, UniProt Q02111, Y239A)", "T1 sequence (Q02111 232-281 Y239A)": "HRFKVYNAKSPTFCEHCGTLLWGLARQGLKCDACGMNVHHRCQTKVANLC", "experiment": "[3H]PDBu binding assay", "how_it_was_run": "(§1)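 GST-cleaved mouse PKCθ C1B (residues 232–281), E. coli-expressed, affinity/gel-filtration purified. PEG-precipitation [3H]PDBu binding; Kd from saturable plus linear non-specific fit. Ki: [3H]PDBu at 2–5-fold each construct's Kd, DOG or SAG 1–100000 nM, dried from chloroform with phospholipid, sonicated. PS dependence: total phospholipid 100 μg/ml, PS 0–100%, remainder PC, relative to 100% PS. Means ± S.E.M., three independent experiments.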"}, "PKCδC1B W252G": {"tested_on": "PKCδC1B W252G", "details": "PKCδC1B mutant homologous to W253G; ref Supplementary Table S1; cited from earlier work"}, "PKCθC1B wild-type": {"target": "T2, PKCθC1B wild-type (Mus musculus, UniProt Q02111)", "T2 sequence (Q02111 232-281)": "T1 sequence (Q02111 232-281 Y239A) with A8Y", "experiment": "[3H]PDBu binding assay", "how_it_was_run": "as §1"}, "PKCδC1B L254G": {"tested_on": "PKCδC1B L254G", "details": "PKCδC1B mutant homologous to L255G; ref Supplementary Table S1; cited from earlier work"}, "PKCδC1B L250D": {"tested_on": "PKCδC1B L250D", "details": "in the presence or absence of PS; cited from earlier work"}, "PKCδC1B W252K": {"tested_on": "PKCδC1B W252K", "details": "cited from earlier work"}, "PKCθC1B Q258G": {"target": "T3, PKCθC1B Q258G (Mus musculus, UniProt Q02111, Q258G)", "T3 sequence (Q02111 232-281 Q258G)": "T1 sequence (Q02111 232-281 Y239A) with A8Y, Q27G", "experiment": "[3H]PDBu binding assay", "how_it_was_run": "as §1"}, "PKCθC1B T243A": {"target": "T4, PKCθC1B T243A (Mus musculus, UniProt Q02111, T243A)", "T4 sequence (Q02111 232-281 T243A)": "T1 sequence (Q02111 232-281 Y239A) with A8Y, T12A", "experiment": "[3H]PDBu binding assay", "how_it_was_run": "as §1"}, "PKCθC1B W253G": {"target": "T5, PKCθC1B W253G (Mus musculus, UniProt Q02111, W253G)", "T5 sequence (Q02111 232-281 W253G)": "T1 sequence (Q02111 232-281 Y239A) with A8Y, W22G", "experiment": "[3H]PDBu binding assay"}, "PKCδC1B L250K": {"tested_on": "PKCδC1B L250K", "details": "cited from earlier work"}, "PKCδC1B": {"tested_on": "PKCδC1B", "details": "cited from earlier work"}, "PKCθC1B L255G": {"target": "T6, PKCθC1B L255G (Mus musculus, UniProt Q02111, L255G)", "T6 sequence (Q02111 232-281 L255G)": "T1 sequence (Q02111 232-281 Y239A) with A8Y, L24G", "experiment": "[3H]PDBu binding assay", "how_it_was_run": "as §1"}, "PKCδC1B Y238G": {"tested_on": "PKCδC1B Y238G", "details": "PKCδC1B mutant homologous to Y239A; ref Supplementary Table S1; cited from earlier work"}, "PKCδC1B L255K": {"tested_on": "PKCδC1B L255K", "details": "cited from earlier work"}}, "note": "Positions count from the first letter of the chain named. Where “and” joins values, the source holds several entries; their conditions need not be identical. Equal entries are not always repeated. Where two headings read alike, the source gives them in different places."}
{"smiles": "CCCC(=O)O[C@@H]1[C@@H](C)[C@@]2(O)[C@@H](C=C(CO)C[C@]3(O)C(=O)C(C)=C[C@@H]23)[C@@H]2C(C)(C)[C@]12OC(=O)CCC", "note": "[PDBu, phorbol 12,13-dibutyrate]", "values": [{"measurement": "effect of mutation on strong binding of PDBu", "setting": "PKCδC1B L255D", "result": "completely abolished"}, {"measurement": "reduction in PDBu binding", "setting": "PKCδC1B L250R; in the absence of lipid", "result": 6.6, "unit": "fold"}, {"measurement": "reduction in PDBu binding", "setting": "PKCδC1B L250R; in the presence of lipid", "result": 340, "unit": "fold"}, {"measurement": "PDBu binding at 50% PS relative to the level at 100% PS", "setting": "PKCθC1B Y239A; PS/PC mixture, total phospholipid 100 μg/ml, Y239A", "result": 130.7, "unit": "%"}, {"measurement": "PS percentage giving maximal [3H]PDBu binding", "setting": "PKCθC1B Y239A; PS/PC mixtures, Y239A, decrease at 100% PS", "result": "50–75%"}, {"measurement": "reduction in binding affinity compared with the wild-type", "setting": "PKCθC1B Y239A; Y239A vs wild-type PKCθC1B (Kd for PDBu, Ki for DOG/SAG)", "result": "8.51 fold and 9 fold"}, {"measurement": "Kd", "setting": "PKCθC1B Y239A; read-out: PDBu Kd, PKCθ C1B Y239A, mean ± S.E.M.", "result": "3.32 ± 0.34", "unit": "nM"}, {"measurement": "reduction in affinity for PDBu compared with the wild-type", "setting": "PKCδC1B W252G", "result": 31, "unit": "fold"}, {"measurement": "[3H]PDBu binding at 5% PS", "setting": "PKCθC1B wild-type; 5% PS in PS/PC, relative to binding at 100% PS", "result": "Approximately 30%"}, {"measurement": "[3H]PDBu binding in 100% PC", "setting": "PKCθC1B wild-type; 100% PC (0% PS)", "result": "essentially no binding"}, {"measurement": "PDBu binding at 50% PS relative to the level at 100% PS", "setting": "PKCθC1B wild-type; PS/PC mixture, total phospholipid 100 μg/ml, PKCθC1B", "result": 90.5, "unit": "%"}, {"measurement": "Kd", "setting": "PKCθC1B wild-type; read-out: PDBu Kd, PKCθ C1B WT, mean ± S.E.M. of triplicate independent experiments", "result": "0.39 ± 0.2", "unit": "nM"}, {"measurement": "reduction in affinity for PDBu compared with the wild-type", "setting": "PKCδC1B L254G", "result": "> 1000", "unit": "fold"}, {"measurement": "effect of mutation on strong binding of PDBu", "setting": "PKCδC1B L250D", "result": "completely abolished"}, {"measurement": "activity at 50% PS as percent of the maximum activity", "setting": "PKCδC1B W252K; 50% PS", "result": "approximately 55%"}, {"measurement": "binding affinity compared with the wild-type", "setting": "PKCδC1B W252K; in the absence of the PS", "result": "remained almost the same"}, {"measurement": "effect on PDBu binding compared with the wild-type", "setting": "PKCδC1B W252K; in the presence of PS", "result": 3, "unit": "fold"}, {"measurement": "PDBu binding at 50% PS relative to the level at 100% PS", "setting": "PKCθC1B Q258G; PS/PC mixture, total phospholipid 100 μg/ml, Q258G", "result": 85.7, "unit": "%"}, {"measurement": "reduction in binding affinity compared with the wild-type", "setting": "PKCθC1B Q258G; Q258G vs wild-type PKCθC1B (Kd for PDBu, Ki for DOG/SAG)", "result": 1720, "unit": "fold"}, {"measurement": "Kd", "setting": "PKCθC1B Q258G; read-out: PDBu Kd, PKCθ C1B Q258G, mean ± S.E.M.", "result": "670 ± 150", "unit": "nM"}, {"measurement": "PDBu binding at 50% PS relative to the level at 100% PS", "setting": "PKCθC1B T243A; PS/PC mixture, total phospholipid 100 μg/ml, T243A", "result": 98.2, "unit": "%"}, {"measurement": "reduction in binding affinity compared with the wild-type", "setting": "PKCθC1B T243A; T243A vs wild-type PKCθC1B (Kd for PDBu, Ki for DOG/SAG)", "result": 1.64, "unit": "fold"}, {"measurement": "Kd", "setting": "PKCθC1B T243A; read-out: PDBu Kd, PKCθ C1B T243A, mean ± S.E.M.", "result": "0.64 ± 0.06", "unit": "nM"}, {"measurement": "PDBu binding at 50% PS relative to the level at 100% PS", "setting": "PKCθC1B W253G; PS/PC mixture, total phospholipid 100 μg/ml, W253G", "result": 59.3, "unit": "%"}, {"measurement": "reduction in binding affinity compared with the wild-type", "setting": "PKCθC1B W253G; W253G vs wild-type PKCθC1B (Kd for PDBu, Ki for DOG/SAG)", "result": "7.56 fold and 8 fold"}, {"measurement": "Kd", "setting": "PKCθC1B W253G; read-out: PDBu Kd, PKCθ C1B W253G, mean ± S.E.M.", "result": "2.95 ± 0.19", "unit": "nM"}, {"measurement": "binding affinity compared with the wild-type", "setting": "PKCδC1B L250K; in the absence of the PS", "result": "remained almost the same"}, {"measurement": "effect on PDBu binding compared with the wild-type", "setting": "PKCδC1B L250K; in the presence of PS", "result": 3, "unit": "fold"}, {"measurement": "activity at 50% PS", "setting": "PKCδC1B", "result": "approximately 100%"}, {"measurement": "reduction in binding affinity compared with the wild-type", "setting": "PKCθC1B L255G; L255G vs wild-type PKCθC1B (Kd for PDBu, Ki for DOG/SAG)", "result": "11.4 fold and 11 fold"}, {"measurement": "PDBu binding at 50% PS relative to the level at 100% PS", "setting": "PKCθC1B L255G; PS/PC mixture, total phospholipid 100 μg/ml, L255G", "result": 92.8, "unit": "%"}, {"measurement": "PS percentage giving maximal [3H]PDBu binding", "setting": "PKCθC1B L255G; PS/PC mixtures, L255G, decrease at 100% PS", "result": "50–75%"}, {"measurement": "Kd", "setting": "PKCθC1B L255G; read-out: PDBu Kd, PKCθ C1B L255G, mean ± S.E.M.", "result": "4.44 ± 0.56", "unit": "nM"}, {"measurement": "reduction in the binding affinity compared with the wild-type", "setting": "PKCδC1B Y238G", "result": 60, "unit": "fold"}, {"measurement": "reduction in PDBu binding", "setting": "PKCδC1B L255K; in the absence of lipid", "result": 2.9, "unit": "fold"}, {"measurement": "reduction in PDBu binding", "setting": "PKCδC1B L255K; in the presence of lipid", "result": 250, "unit": "fold"}]}
